Five molecules from PMC4465239 (Journal of autoimmunity, 2013) can be followed below.

Read-outs that look alike come from different tables or passages of the source. Where no end group is shown, it is not given here. fluorescein = fluorescein label at the C-terminus

Test [1] deals with BDC-2.5 T cells. Type of test: cell-based, mouse. The method, boiled down: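 BDC-2.5 splenocytes were primed 14 d with 1µM mimotope, Ficoll-purified, then restimulated 14 d with irradiated (3000 rad) syngeneic splenocytes plus 1µM mimotope or 10µM variant. They were then challenged with graded mimotope and irradiated splenocytes at 37°C. After 48h, 0.4µCi/well [3H]thymidine was added and incorporation counted 18h later. Four independent experiments in duplicate; mean ± SEM; Student's t test.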

Test [2] has as its system BDC-2.5 T cells. The experiment in a line: Proliferation of anergized cells with or without exogenous IL-2. In kind it is cell-based, mouse. As to conditions: for proliferation on mimotope rechallenge with IL-2: with 3.5ng/well recombinant IL-2, mimotope+IL-2 vs. variant+IL-2 p=0.001; for proliferation on mimotope rechallenge without IL-2: without exogenous IL-2, mimotope vs. variant p=0.05. An outline of the steps:
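Anergy was induced as follows: 14 d with 1µM mimotope, then 14 d with 1µM mimotope or 10µM variant plus irradiated APC. Cells were rechallenged with irradiated syngeneic splenocytes and graded mimotope, with or without 3.5ng/well recombinant mouse IL-2, for 48h at 37°C. [3H]thymidine (0.4µCi/well) was added for a further 18h. Stimulation index = stimulated CPM/unstimulated CPM. One-way ANOVA with Bonferroni post test.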

Test [3] concerns I-A^g7. The experiment in a line: Half life of peptide:MHC interaction. Type of test: binding, mouse. The following applies: HPSEC, 37°C. An outline of the steps: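 I-Ag7 monomer (1 µM) was loaded with 10 µM C-terminally fluoresceinated peptide for 24–72h at 37°C in 100mM citrate phosphate pH 5, 0.2% NP-40, 0.02% azide, 10mM EDTA and protease inhibitors. Free peptide was removed on a BSA-blocked G-50 spin column, and 2mM unlabelled competitor peptide was added. Samples dissociated at 37°C, were resolved by size-exclusion HPLC with fluorescence detection, and t½ = ln2/decay slope.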

Test [4] deals with I-A^g7 monomer (class II MHC of the NOD mouse) (mouse (NOD)). The experiment in a line: SEC.

AHYPIPADMDV [YPDV]: the induction of anergy result in test [1] was “sufficient to induce an anergic phenotype”; in test [1] (listed as MHC variant peptide), “can induce anergy in BDC-2.5 T cells”. The “proliferation on mimotope rechallenge with IL-2” value in test [2] is given as “did not exhibit proliferation above background”. The “proliferation on mimotope rechallenge without IL-2” value in test [2] is reported as “little proliferation above background”. For the same molecule, the “stability of complex with I-A^g7” value in test [3] is given as “much less stable complex”.
Take “AHHPIWARMDA [mimotope, reference compound]”: the “background proliferation with IL-2, no peptide rechallenge” value in test [2] (cells not stimulated with peptide, plus 3.5ng/well recombinant IL-2) was “increased background proliferation”. Further, in test [2], the “proliferation on mimotope rechallenge with IL-2” value was “maintained a normal dose response to agonist stimulation” and the “proliferation on mimotope rechallenge without IL-2” value is “typical proliferation profile”. Further, the “stability of complex with I-A^g7” value in test [3] is recorded as “extremely stable complex”.
In turn, AHYPIPADMDV-fluorescein [YPDV MHC variant peptide …] came in with a half life of the peptide:MHC complex in test [4] of 4 h.

B1: IL-2: recombinant mouse IL-2 (protein, UniProt P04351 21-169, looked up)
Interleukin-2: APTSSSTSSSTAEAQQQQQQQQQQQQHLEQLLMDLQELLSRMENYRNLKLPRMLTFKFYLPKQATELKDLQCLEDELGPLRHVLDLTQSKSFQLEDAENFISNIRVTVVKLKGSDNTFECQFDDESATVVDFLRRWIAFCQSIISTSPQ
In the case of B1, in test [2] (exogenous recombinant IL-2, 3.5ng/well), the “rescue of proliferation of anergized T cells by IL-2” value was “does not rescue proliferation of anergized T cells”.
On to AHHPIWARMDA-fluorescein [BDC-2.5 mimotope peptide …], for which the half life of the peptide:MHC complex in test [4] was above 36 h.
